Measured values taken from the array DNA melting data of Ke et al. (doi:10.1101/2024.01.08.574731).

Columns and labels:
[1] = melting temperature; fluorescence melt of hairpins on a sequencing array, two-state fit, raised by 9.35 °C to match UV melts; conditions: sodium 0.088 M
Summary of the method: (§1)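 With Cy3 and quencher oligos annealed, library hairpins on a sequenced MiSeq flow cell were imaged for Cy3 fluorescence in 50 mM Na-HEPES pH 8.0, 25 mM NaCl, in 2.5 °C steps up to 60 °C. Melting temperature and folding enthalpy were derived from bootstrapped two-state fits of signals normalised to pre-quench Cy3 and to control constructs. Four replicates were combined by inverse variance, with fitted temperatures raised by 9.35 °C to match UV melts.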

[2] = folding enthalpy; higher = less favourable; fluorescence melt of hairpins on a sequencing array, two-state fit; conditions: sodium 0.088 M
Summary of the method: as §1

| Sequence | Tm [1] | folding enthalpy [2] |
| --- | --- | --- |
| GATCGTGACGACGATC ((((((....)))))) | 56.8 °C | -39.2 kcal/mol |
| GTCAACGAAAGTTGGAC ((((((....))).))) | 39.7 °C | -13.2 kcal/mol |
| GATCGGATCCCGATC ((((((...)))))) | 56 °C | -38 kcal/mol |
| GCATAGGGAAACCTACGC ((.((((....)))).)) | 35.9 °C | -27.9 kcal/mol |
| GTGACCGAAAGGTTGCAC ((((((....)))..))) | 42.2 °C | -13.8 kcal/mol |
| CTCCGGAAACGGAG (((((....))))) | 55.1 °C | -24 kcal/mol |
| GTGAGCCCGAAAGGGCAC (((..(((....)))))) | 52.5 °C | -11.2 kcal/mol |
| GATCGGCCGACCGATC ((((((....)))))) | 57.9 °C | -34.6 kcal/mol |
| GGCGAGCGAAAGCTGGCC (((.(((....))).))) | 68 °C | -34.6 kcal/mol |
| GCTGAGCGAAAGCCCTGC ((.(.((....)).).)) | 42.5 °C | -17.7 kcal/mol |
| GCATGGGCGAAAGCCTGC (((..(((....)))))) | 48.7 °C | -16.3 kcal/mol |
| GAGGCCCCGAAAGGGCTC (((..(((....)))))) | 50.7 °C | -14.1 kcal/mol |
| GCACGCGAAAGCGGTTGC ((((((....)))..))) | 49.5 °C | -13.3 kcal/mol |
| GGACCCGGAAACGAGCCC ((.(.((....)).).)) | 30.2 °C | -16 kcal/mol |
| GGATTTGGAAACGAATCC (((((.(....).))))) | 46.1 °C | -34.9 kcal/mol |
| GCGACAATCGC ((((...)))) | 41.3 °C | -13.9 kcal/mol |
| GTGCCACCGAAAGGTCAC (((..(((....)))))) | 50.5 °C | -9.49 kcal/mol |
| GGTTTAGGAAACTGAACC ((((.((....)).)))) | 43.2 °C | -31.8 kcal/mol |
| CCTCTGAAAAGAGG (((((....))))) | 48.7 °C | -20.4 kcal/mol |
| GTCCGAACGAAAGTTGAC (((..(((....)))))) | 29.1 °C | -15.3 kcal/mol |
| TATCGGAAACGATA (((((....))))) | 43 °C | -17.8 kcal/mol |
| GAAAACGCGAAAGCGTTC (((..(((....)))))) | 41.1 °C | -8.84 kcal/mol |
| GGCACAGGAAACTGCGCC (((.(((....))).))) | 55.8 °C | -50.8 kcal/mol |

| Sequence | Tm [1] | folding enthalpy [2] |
| --- | --- | --- |
| CAGTGGAAACACTG (((((....))))) | 51.7 °C | -23 kcal/mol |
| GCGGGGCGAAAGCCGGGC ((..(((....)))..)) | 56 °C | -14.8 kcal/mol |
| GATCCCTACAGGGATC ((((((....)))))) | 65.6 °C | -36.2 kcal/mol |
| GCAGCACGAAAGTGTGC (((.(((....)))))) | 55.7 °C | -18.6 kcal/mol |
| GTCATGCGAAAGCAGGAC (((.(((....))).))) | 67.7 °C | -32.2 kcal/mol |
| GGATCCGGAAACGGGTTC (.(.(((....))).).) | 38 °C | -16.8 kcal/mol |
| GGATTAGCGAAAGCTTCC (((..(((....)))))) | 32.7 °C | -11.1 kcal/mol |
| CGCACGGAAACGTAAGCG ((((((....)))..))) | 46.4 °C | -34.5 kcal/mol |
| GCAAGCGAAAGCTCGTGC ((((((....)))..))) | 37.4 °C | -15.1 kcal/mol |
| GATCTGGACGCAGATC ((((((....)))))) | 51.3 °C | -47 kcal/mol |
| GTGCAAGGAAACCTGCAC (((((.(....).))))) | 51.4 °C | -35.9 kcal/mol |
| GCATACGAAAGTAATTGC ((((((....)))..))) | 32.7 °C | -13.6 kcal/mol |
| GGGGTAGGAAACTGCCTC (.((.((....)).)).) | 38 °C | -25.1 kcal/mol |
| GATCTAGTTTTAGATC ((((((....)))))) | 42.3 °C | -32.3 kcal/mol |
| GATCGGGCGAAAGCCATC (((..(((....)))))) | 22.6 °C | -10.2 kcal/mol |
| GATCCTTCAGAGGATC ((((((....)))))) | 51.6 °C | -48.2 kcal/mol |
| GGTGACCCGAAAGGGACC (((..(((....)))))) | 38.1 °C | -14.5 kcal/mol |
| CGCATGAAAATGCG (((((....))))) | 67.6 °C | -24.9 kcal/mol |
| GAGATGCGAAAGCACCTC (((.(((....))).))) | 49 °C | -23.9 kcal/mol |
| GACCTGACGAAAGTCGTC (((..(((....)))))) | 35.9 °C | -9.44 kcal/mol |
| GAGTATCCGAAAGGACTC (((..(((....)))))) | 29.2 °C | -14.2 kcal/mol |
| CGCGCGGAAACGCAGGCG ((((((....)))..))) | 57.2 °C | -28.6 kcal/mol |
| GCCAGCGAAAGCTAGGC ((((((....))).))) | 66 °C | -25.9 kcal/mol |

| Sequence | Tm [1] | folding enthalpy [2] |
| --- | --- | --- |
| GGTCATGGAAACACGACC ((((.((....)).)))) | 43 °C | -37.1 kcal/mol |
| GTGCAGGAAACTGCAC ((((((....)))))) | 68.2 °C | -35.9 kcal/mol |
| GGGCTTGGAAACGAGCTC (.(((.(....).))).) | 42 °C | -29.7 kcal/mol |
| GACAGCGAAAGCTCCGTC ((((((....)))..))) | 34.4 °C | -9.29 kcal/mol |
| GCAGTGACGAAAGTCTGC (((..(((....)))))) | 48 °C | -23.8 kcal/mol |
| GCCGTGCGAAAGCAAAGC ((..(((....)))..)) | 40.4 °C | -9.19 kcal/mol |
| GGTTCTGAAAAGAACC ((((((....)))))) | 59.2 °C | -33.3 kcal/mol |
| GATCGTCGCGACGATC ((((((....)))))) | 67.6 °C | -37.5 kcal/mol |
| GCTCAGCGAAAGCTGTGC ((.((((....)))).)) | 64.2 °C | -21.5 kcal/mol |
| GGTTGTGGAAACGTAACC ((((..(....)..)))) | 35.7 °C | -24.3 kcal/mol |
| GCATAATCGAAAGATTGC (((..(((....)))))) | 37.2 °C | -18.1 kcal/mol |
| GGTCGTGGAAACGTGACC ((((..(....)..)))) | 46.5 °C | -20.4 kcal/mol |
| GAAAGCGGAAACACTTTC (((((.(....).))))) | 36.2 °C | -29.8 kcal/mol |
| GCCCCGCGAAAGCCGCGC ((.(.((....)).).)) | 31.5 °C | -13.7 kcal/mol |
| GATCTGCCAACAGATC ((((((....)))))) | 50 °C | -38.3 kcal/mol |
| GGATCTTCGAAAGAATCC (((..(((....)))))) | 25.8 °C | -10.7 kcal/mol |
| GAGCTGGGAAACCAGCCC (.(((((....))))).) | 46.9 °C | -11.4 kcal/mol |
| GTCCACGAAAGTGACGAC ((((((....)))..))) | 43.9 °C | -20.4 kcal/mol |
| GGAGGCGAAAGCCACTCC ((((((....)))..))) | 42.6 °C | -12.1 kcal/mol |
| GATCCCTGAAGGGATC ((((((....)))))) | 64.1 °C | -32.8 kcal/mol |
| GCGCGGCGAAAGCGGGGC ((.(.((....)).).)) | 64.4 °C | -27.7 kcal/mol |
| GAATTCCGAAAGGATTTC (((.(((....))).))) | 40.7 °C | -29.7 kcal/mol |
| GCTCTCCGAAAGGATAGC (((.(((....))).))) | 49.1 °C | -34.7 kcal/mol |
